Reference: ChEMBL document CHEMBL1833913, “Structure-activity relationship study of pyridazine derivatives as glutamate transporter EAAT2 activators” (Bioorg Med Chem Lett, 2011)
pEC50: −log10 of the molar value. Activity calls are given as the source filed them. The rule behind the calls is not given here.

How the values were obtained:
Astrocyte [1] = experiment: Increase of EAAT2 expression in mouse primary astrocytes at 10 uM after 24 hrs by Western blot analysis relative to control; assay type: functional
Summary of the method: (§1)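 PA-EAAT2 cells (primary astrocyte line stably expressing EAAT2 mRNA) were incubated with compound at 10 μM for 4 h or 24 h. Cells were then harvested and EAAT2 protein measured by Western blot. Results are given as fold increase over DMSO control.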

Astrocyte [2] = experiment: Increase of EAAT2 expression in mouse primary astrocytes at 10 uM after 4 hrs by Western blot analysis relative to control; assay type: functional; summary of the method: as §1
Astrocyte [3] = experiment: Increase of EAAT2 expression in mouse primary astrocytes after 24 hrs by Western blot analysis relative to beta-actin protein expression; assay type: functional, cell-based
Summary of the method: (§2)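 PA-EAAT2 cells (primary astrocyte line stably expressing EAAT2 mRNA) were exposed for 24 h to a 6-point series (0.1, 0.3, 1.0, 5.0, 10.0, 30.0 μM). EAAT2 protein was measured by Western blot and normalised separately to β-actin or GAPDH. Fold increase and EC50 were derived from the dose-response. Values are means of four separate experiments.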

Astrocyte [4] = experiment: Increase of EAAT2 expression in mouse primary astrocytes at 1 uM after 24 hrs by Western blot analysis relative to beta-actin protein expression; assay type: functional; summary of the method: as §2
Astrocyte [5] = experiment: Increase of EAAT2 expression in mouse primary astrocytes at 1 uM after 24 hrs by Western blot analysis relative to GAPDH protein expression; assay type: functional; summary of the method: as §2
Astrocyte [6] = experiment: Increase of EAAT2 expression in mouse primary astrocytes at 10 uM after 24 hrs by Western blot analysis relative to beta-actin protein expression; assay type: functional; summary of the method: as §2
Astrocyte [7] = experiment: Increase of EAAT2 expression in mouse primary astrocytes at 10 uM after 24 hrs by Western blot analysis relative to GAPDH protein expression; assay type: functional; summary of the method: as §2
Astrocyte [8] = experiment: Increase of EAAT2 expression in mouse primary astrocytes after 24 hrs by Western blot analysis relative to GAPDH protein expression; assay type: functional, cell-based; summary of the method: as §2
Astrocyte [9] = experiment: Increase of EAAT2 expression in mouse primary astrocytes at <5 uM after 24 hrs by Western blot analysis relative to control; assay type: functional

Structure (SMILES) | fold change (FC) (Astrocyte [1]) | fold change (FC) (Astrocyte [2]) | pEC50 (Astrocyte [3]) | fold change (FC) (Astrocyte [4]) | fold change (FC) (Astrocyte [5]) | fold change (FC) (Astrocyte [6]) | fold change (FC) (Astrocyte [7]) | pEC50 (Astrocyte [8]) | fold change (FC) (Astrocyte [9])
Cc1ccccc1CSc1ccc(-c2cccnc2)nn1 | inactive | 1.5 |  |  |  |  |  |  | 
Fc1cccc(Cl)c1CSc1ccc(-c2cccnc2)nn1 | 2.3 | inactive |  |  |  |  |  |  | 
Fc1ccc(CSc2ccc(-c3ccccn3)nn2)c(F)c1 | 3.8 | 2.4 | 5.59 | 1 | 1 | 3.8 | 3.7 | 5.59 | 
Cc1ccccc1CNC(=O)c1ccc(-c2ccccn2)nn1 | 1.4 | inactive |  |  |  |  |  |  | 
Cc1ccccc1CNc1ccc(-c2ccccn2)nn1 | 2.6 | 1.7 |  |  |  |  |  |  | 
c1ccc(CSc2ccc(-c3ccccn3)nn2)cc1 | 3 | 1.3 |  |  |  |  |  |  | 
Fc1ccc(CSc2ccc(-c3ccccn3)nn2)c(Cl)c1 | 1.7 | 1.6 |  |  |  |  |  |  | 
Cc1ccccc1COc1ccc(-c2ccccn2)nc1 | inactive | 1.5 |  |  |  |  |  |  | 
Fc1cccc(Cl)c1CCSc1ccc(-c2ccccn2)nn1 | 6.7 | 1.9 | 5.48 | 1.2 | 1.2 | 6.7 | 5.3 | 5.48 | >6
Fc1cccc(Cl)c1CSc1ccc(-c2ccncc2)nn1 | 1.9 | inactive |  |  |  |  |  |  | 
CC(Sc1ccc(-c2ccccn2)nn1)c1c(F)cccc1Cl (stereo not drawn) | 5.5 | 1.7 | 5.41 | 1.5 | 1.8 | 5.5 | 5.2 | 5.62 | 
Clc1cccc(CSc2ccc(-c3ccccn3)nn2)c1 | 4.1 | 2.1 | 5.77 | 4 | 4.2 | 4.1 | 3.8 | 6.30 | 
Cc1ccc(CSc2ccc(-c3ccccn3)nn2)c(C)c1 | 6.4 | 1.9 | 5.57 | 2 | 2.2 | 6.4 | 6 | 5.74 | >6
O=S(=O)(Cc1ccccc1Cl)c1ccc(-c2ccccn2)nn1 | inactive | 1.6 |  |  |  |  |  |  | 
CCSc1ccc(-c2ccccn2)nn1 | 1.9 | 1.6 |  |  |  |  |  |  | 
Cc1cccc(C)c1CSc1ccc(-c2ccccn2)nn1 | 6.5 | inactive | 5.59 | 2 | 2 | 6.5 | 6.4 | 5.62 | >6
CCCNC(=O)c1ccc(-c2ccccn2)nn1 | 1.2 | inactive |  |  |  |  |  |  | 
Cc1cccc(CSc2ccc(-c3ccccn3)nn2)c1 | 2.8 | 2 |  |  |  |  |  |  | 
Cc1ccc(COc2ccc(-c3ccccn3)nn2)c(C)c1 | 2 | inactive |  |  |  |  |  |  | 
Fc1cccc(Cl)c1CCOc1ccc(-c2ccccn2)nn1 | 3.1 | 2.2 |  |  |  |  |  |  | 
Fc1ccc(Sc2ccc(-c3ccccn3)nn2)c(Cl)c1 | 2.5 | 1.3 |  |  |  |  |  |  | 
Clc1cccc(Cl)c1CSc1ccc(-c2ccccn2)nn1 | 3.9 | 1.5 | 6.30 | 3 | 3.5 | 3.9 | 3.5 | 6.30 | 
Oc1ccc(-c2ccccn2)nn1 | 1.6 | 1.5 |  |  |  |  |  |  | 
Fc1ccc(CSc2ccc(-c3ccccn3)nn2)cc1 | 2.6 | 2.5 |  |  |  |  |  |  | 
Fc1cccc(Cl)c1COc1ccc(-c2ccccn2)nn1 | 2.9 | 1.1 |  |  |  |  |  |  | 
Cc1ccccc1CSc1ccc(-c2ccccc2)nn1 | 2 | 1.1 |  |  |  |  |  |  | 
Sc1ccc(-c2ccccn2)nn1 | 2 | inactive |  |  |  |  |  |  | 

Structure (SMILES) | fold change (FC) (Astrocyte [1]) | fold change (FC) (Astrocyte [2]) | pEC50 (Astrocyte [3]) | fold change (FC) (Astrocyte [4]) | fold change (FC) (Astrocyte [5]) | fold change (FC) (Astrocyte [6]) | fold change (FC) (Astrocyte [7]) | pEC50 (Astrocyte [8]) | fold change (FC) (Astrocyte [9])
O=S(=O)(Cc1c(F)cccc1Cl)c1ccc(-c2ccccn2)nn1 | 2.8 | 1.4 |  |  |  |  |  |  | 
c1ccc(CSc2ccc(-c3ccccn3)cc2)cc1 | 1.1 | 1.2 |  |  |  |  |  |  | 
Cc1ccc(Sc2ccc(-c3ccccn3)nn2)c(C)c1 | 2.2 | 1.2 |  |  |  |  |  |  | 
Cc1ccccc1CSc1ccc(-c2ccccn2)nn1 | 3.5 | 1.7 | 5.59 | 1 | 1 | 3.5 | 3.1 | 5.74 | 
Cc1ccc(CSc2ccc(-c3ccncc3)nn2)cc1 | 2.4 | 1.3 |  |  |  |  |  |  | 
Cc1ccccc1CCSc1ccc(-c2ccccn2)nn1 | 2.8 | 1.2 |  |  |  |  |  |  | 
Fc1cc(F)c(CSc2ccc(-c3ccccn3)nn2)c(F)c1 | 2.4 | 1.6 |  |  |  |  |  |  | 
Clc1ccccc1CCSc1ccc(-c2ccccn2)nn1 | 4.8 | 1.7 | 5.33 | 1 | 1 | 4.8 | 4.5 | 5.29 | 
Cc1ccccc1CSc1ccc(-c2ccccn2)cn1 | inactive | 1.3 |  |  |  |  |  |  | 
Clc1ccccc1CSc1ccc(-c2ccncc2)nn1 | 1.7 | 1.5 |  |  |  |  |  |  | 
CC(Oc1ccc(-c2ccccn2)nn1)c1c(F)cccc1Cl (stereo not drawn) | 3 | 1.6 |  |  |  |  |  |  | 
Cc1ccccc1CS(=O)(=O)c1ccc(-c2ccccn2)nn1 | 1.1 | 2.3 |  |  |  |  |  |  | 
Fc1ccccc1CSc1ccc(-c2ccccn2)nn1 | 3.1 | 2.2 |  |  |  |  |  |  | 
Clc1ccc(Cl)c(CSc2ccc(-c3ccccn3)nn2)c1 | 2.5 | 1.4 |  |  |  |  |  |  | 
Cc1ccc(CSc2ccc(-c3ccccn3)nn2)cc1 | 2.6 | 2.1 |  |  |  |  |  |  | 
Clc1cccc(CSc2ccc(-c3ccccn3)nn2)c1Cl | 2.4 | inactive |  |  |  |  |  |  | 
Fc1ccc(COc2ccc(-c3ccccn3)nn2)c(F)c1 | 2.3 | inactive |  |  |  |  |  |  | 
Cc1ccccc1COc1ccc(-c2ccccn2)nn1 | 2.5 | 2 |  |  |  |  |  |  | 
Fc1cccc(Cl)c1CSc1ccc(-c2ccccn2)nn1 | 2 | inactive |  |  |  |  |  |  | 
Fc1cccc(F)c1CSc1ccc(-c2ccccn2)nn1 | 2.2 | 2.1 |  |  |  |  |  |  | 
Cc1cccc(C)c1COc1ccc(-c2ccccn2)nn1 | 3.2 | 2.1 |  |  |  |  |  |  | 
Clc1ccccc1CSc1ccc(-c2ccccn2)nn1 | 4 | 2.1 | 5.48 | 1.1 | 1.6 | 4 | 4.5 | 5.49 | 
Clc1ccc(CSc2ccc(-c3ccccn3)nn2)c(Cl)c1 | inactive | 1.8 |  |  |  |  |  |  | 
Clc1ccccc1CSc1ccc(-c2cccnc2)nn1 | 1.2 | 1.2 |  |  |  |  |  |  | 
Cc1ccc(-c2ccc(SCc3c(F)cccc3Cl)nn2)cc1 | 2.3 | 1.2 |  |  |  |  |  |  | 
Cc1cc(C)c(CSc2ccc(-c3ccccn3)nn2)c(C)c1 | 4.7 | 1.7 | 5.62 | 1.5 | 1.6 | 4.7 | 4.8 | 5.68 | 
c1ccc(-c2ccc(SC3CCCc4ccccc43)nn2)nc1 (stereo not drawn) | 5.3 | inactive | 5.72 | 2.4 | 2.8 | 5.3 | 4.5 | 5.77 | 
